Laboratory results taken from ChEMBL document CHEMBL4513216, “Probing the Open Global Health Chemical Diversity Library for Multistage-Active Starting Points for Next-Generation Antimalarials” (ACS Infect Dis, 2020).

assay: Toxicity liver stage against HepG2, at 10uM; format: cell-based; set-up: test concentration 10 uM, cell line HepG2-A16-CD81EGFP; conditions: human, HepG2-A16-CD81EGFP cells; read-out: INHIBITION
How it was run: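 Uninfected HepG2-A16-CD81EGFP cells, 3 × 10^3 per well, 1536-well, plated on prespotted compound at 10 μM final, parasite-free screening media added to match infected plates; puromycin 10 μM positive, DMSO 0.5% negative; run in parallel with 48 h PbLuc assay at 37 °C, 5% CO2; viability by CellTiter-Glo luminescence, normalized to controls.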

Structure (SMILES) | cytotoxicity at 10 µM
CN(Cc1ccco1)C[C@H]1OC[C@@H]2CN(c3ncc(F)cn3)CC[C@@H]21 | 21.9%
CC(C(=O)N1CCCN(Cc2cscn2)CC1)N1CCOCC1 (configuration not stated) | -11.4%
CCOc1cc([C@@H]2N[C@H](c3nccs3)Cc3ccsc32)ccc1OC | 7.94%
CC(C)c1nnc2ccc(N3CCC(C(N)=O)CC3)nn12 | 8.63%
CCSCCC(=O)NCCn1nc2ccccn2c1=O | -9.53%
O=C(O)c1cc(Br)cnc1OCC1CC1 | 6.43%
O=C1C[C@@H]2CC[C@H](CN1)N2C(=O)CCCc1ccc(Cl)cc1 | -7.05%
Cc1cc(C)n(CCCN(C)c2cc(C3CC3)ncn2)n1 | -0.609%
Cc1nc(C2CCN(S(C)(=O)=O)CC2)nc2c1CCC(=O)N2CC(C)C | 3.44%
CN1CCC/C1=N\S(=O)(=O)c1ccc(NC(=O)c2ccc(F)cc2)cc1 | -4.84%
COc1cc(Cl)ccc1C(=O)NCC(=O)Nc1nccs1 | 6.62%
CCc1ocnc1C(=O)N1CCOCC1CC(=O)c1ccccc1 (configuration not stated) | 5.92%
CC1CCCCN1C(=O)c1ccn(COc2ccc(F)cc2)n1 (configuration not stated) | 4.7%
O=C(c1ccc(F)c(F)c1)N1CCC(Cn2cc(CO)nn2)CC1 | 5.95%
COC(=O)CCN(CC1CCOC1)C1CC1 (configuration not stated) | -9.66%
CCN1CCN(c2ccc(F)cc2C(C)NCc2nc(C)no2)CC1 (configuration not stated) | -17.9%
O=C(Nc1ccccc1)N1CCn2nnc(COc3cccnc3)c2C1 | -2.03%
COc1cccc(C(C(=O)O)N2CCC(Cn3cccn3)CC2)c1OC (configuration not stated) | -1.77%
FC(F)(F)c1cccc(CN2CCOC[C@H](Oc3cccnc3)C2)c1 | 7.74%
Cc1cnn(CC2CCCN2Cc2cc(C)no2)c1 (configuration not stated) | -1.66%
Cc1cnc(NC(=O)CSC2CCc3ccccc3NC2=O)s1 (configuration not stated) | -2.34%
c1cnn(CCNCc2nnc(C3CC3)o2)c1 | -10.5%
CC1CN(CC(=O)N2CCOCC2)CCN1Cc1nccn1C (configuration not stated) | -15.6%

Structure (SMILES) | cytotoxicity at 10 µM
Nc1cc(C(=O)N2CCCC(C(=O)CCc3ccccc3)C2)ccn1 (configuration not stated) | -6.97%
COCCNC(=O)NC1(c2nc(C)no2)CCCCC1 | 1.56%
c1cnc(OCc2nnc3n2CCN(CC2CCOCC2)C3)nc1 | 4.95%
Cc1cc(C)nc(NC2CCCN(CCCc3ccccc3)C2)n1 (configuration not stated) | 2.49%
O=C(NCc1ccccc1CN1CCCC1=O)Nc1nccs1 | 9.66%
CC(C)=CCN1C(=O)[C@@H]2CC[C@H]1CN(c1ncccn1)C2 | 9.14%
COc1ccc(C(=O)C2CCCN(c3cc(C#N)ccn3)C2)cc1F (configuration not stated) | -0.0739%
Cc1nn(CCN2CCSCC2)cc1CNCC1CC1 | -7.03%
Cc1ccc(C(=O)N2CCC(c3nccn3Cc3ccncc3)CC2)s1 | 1.2%
CCOCC1CN(CCc2ccccc2)Cc2c1cnn2C (configuration not stated) | -120%
CCOC(=O)N1CCC(C(=O)Nc2nnc(C(F)(F)F)[nH]2)CC1 | -6.01%
CCN(C(=O)CN1CCCC1c1c(C)nn(C)c1OC)C1CC1 (configuration not stated) | -0.54%
CC(C1CCN(Cc2cnn(C)c2C2CC2)CC1)N(C)C (configuration not stated) | 7.88%
CCNC(=O)NCc1cccc(N2CC=CC2)c1 | 5.03%
COc1cc(N(C)Cc2cccc(-n3cccn3)c2)nc(N)n1 | 49.1%
Cc1c(C2CCOC(C)(C)C2)nc(N)c(C#N)c1-c1ccc(O)cc1 (configuration not stated) | 22.8%
Cc1nc(NC(=O)CCN2C(=O)c3ccccc3NC2C(C)C)sc1C (configuration not stated) | 0.308%
CS(=O)(=O)NCC(=O)N[C@H]1CN(c2cnccn2)C[C@@H]1C1CC1 | -7.24%
N#Cc1ccc(SCCC(=O)N(Cc2cccnc2)C2CC2)cc1 | 12.3%
Cc1ccc(OCC(=O)NS(=O)(=O)c2c(C)noc2C)cc1C | -1.96%
COc1ccc(NC(=O)CSc2nc(C)c(C)c(C)c2C#N)cn1 | -0.82%
Cn1cc(-c2cc(C(F)F)n3nc(CCC(=O)O)nc3n2)cn1 | 1.61%
Cc1cc(C(=O)N2CCCC(c3cc(C(F)(F)F)[nH]n3)C2)[nH]n1 (configuration not stated) | -6.79%

Structure (SMILES) | cytotoxicity at 10 µM
CCC(Nc1nc(C(F)(F)F)nc2ccccc12)C(=O)O (configuration not stated) | 3.75%
Cn1cc(-c2cccc(CNC(=O)N3CCC[C@@H]3CO)c2)cn1 | -5.89%
CCN(Cc1cccc(NC(=O)COCCOC)c1)C(C)=O | -136%
Cc1cccc(C)c1NC(=O)c1cccc(N(C)S(C)(=O)=O)c1C | 3.03%
Cc1cccc(NC(=O)CN2C(=O)CC(C)(C)c3ccccc32)n1 | 2.2%
CN(C)Cc1nnc(C2CCCN(c3ncccc3F)C2)n1C (configuration not stated) | 7.36%
Cc1cc(C)c(CNc2ncnc3ccsc23)c(=O)[nH]1 | 15.9%
O=C(c1ccsc1)N1CCc2onc(CN3CCOCC3)c2C1 | 5.07%
CN(CCc1ccccc1)Cc1cc(C(=O)N2CCSCC2)no1 | 3.88%
COc1cc(C)ccc1OCCN1CC[C@@]2(O)CCNC[C@H]2C1 | -157%
COCCn1cc(C(=O)N2CCCC2c2cc(C)on2)c2ccccc21 (configuration not stated) | 6.35%
NC(=O)C1CCN(C(=O)CCCc2ccc(Cl)c(Cl)c2)CC1 | 5.34%
FC(F)(F)c1ccc2nc([C@H]3CCN(C4CCC4)C3)[nH]c2c1 | 8.04%
COc1ccc(-n2cc(CCO)cn2)cc1C(N)=O | 5.97%
CCn1nc(C(C)C)cc1C(=O)NCc1nc2ccc(OC)cc2[nH]1 | 4.28%
CC(Cn1cncn1)NCc1csc2c1CCCC2 (configuration not stated) | -1.53%
Cc1nc2ccnn2c(C)c1CCC(=O)N1CCN(CCO)CC1 | -6.29%
Cc1ccc(CNc2cnn(CC(F)F)c2)cc1C | -0.71%
Cn1ncc2c(=O)[nH]c(CN3CCCC3CCc3ccccc3)nc21 (configuration not stated) | -8.21%
CN(C)C(=O)N1CCCC2(CCN(c3ccsc3)C2=O)C1 (configuration not stated) | -72.5%
O=C(Nc1ccc2occc2c1)N1CCCC(O)(CO)CC1 (configuration not stated) | -0.735%
COc1ccc(C(=O)N2CC[C@H](CO)[C@H](O)C2)c(C)c1 | -11.5%
CCn1cc(CN2CCCC(c3[nH]ncc3-c3ccc(C)cc3)C2)cn1 (configuration not stated) | -1.67%

Structure (SMILES) | cytotoxicity at 10 µM
O=C1CC[C@H]2[C@H](CCN2c2ncccn2)N1c1ccccc1 | 5.77%
COc1cccnc1NC(=O)COc1c(C)cccc1C | 0.819%
CCNC(=O)N(C)C1CCCc2nc(C)sc21 (configuration not stated) | 12.2%
CC(C)CCNC(=O)CCc1ccnc2ccccc12 | -0.69%
CCS(=O)(=O)N1CC[C@H]2OCC[C@@]2(c2nnc(C)o2)C1 | 7.95%
O=c1ccc2c(n1Cc1cccnc1)CCN(Cc1ccoc1)CC2 | -140%
O=C(c1cc(F)cc(F)c1)N1C[C@H]2CNC[C@H]2C1 | 2.91%
COc1ccccc1C(=O)Nc1c(F)c(C(=O)N2CCCC2)nn1C | 5.83%
Cn1ccc2c(C(=O)NCCCN3CCOCC3)cccc21 | -0.452%
CC(=O)N1CCN(C(=O)C(C)Nc2ccc3ncsc3c2)CC1 (configuration not stated) | -3.25%
COc1ncc(C)cc1NC(=O)COc1ccccc1F | -9.52%
CC(C)(C)c1ncc2c(n1)CN(C(=O)c1ccc(C#N)nc1)C2 | -6.39%
CN(CC(=O)Nc1nc2c(s1)CCC2)C(=O)c1cccs1 | -10.3%
CCn1cc(CN2CCCC3(CCC(=O)N(CCC(C)C)C3)C2)cn1 (configuration not stated) | -4.73%
COCC(=O)NC1CC2(CCN(CCO)CC2)c2ccccc21 (configuration not stated) | -109%
O=c1[nH]c2cn(-c3ccc(Br)cc3)c(=O)n2[nH]1 | -5.51%
Cc1nc(C)n(CC2CCCN2Cc2ccc(F)cc2C#N)n1 (configuration not stated) | -2.59%
Cc1nnc(C2CCN(C(=O)c3ccsc3)CC2)s1 | 10.5%
Cc1nc[nH]c1CN1CCN(C2CCOCC2)CC(C(N)=O)C1 (configuration not stated) | -19.5%
CCc1nccn1C1CCCN(C(=O)c2ccc3nncn3c2)C1 (configuration not stated) | -12.7%
Cc1ocnc1C(=O)N1CCCC1c1ccc(C(=O)N2CCSCC2)s1 (configuration not stated) | -5.37%
CS(=O)(=O)Cc1ccc(Cl)cc1NCc1cccc(F)c1F | 9.2%
COc1cc(C)nc(N2CCN(C(=O)CCc3ccncc3)CC2)n1 | -5%

Structure (SMILES) | cytotoxicity at 10 µM
CCN(CC)c1ccc(NC(=O)NCC2(C(N)=O)CCOCC2)cn1 | 7.15%
Cn1cnc2c1C(COCc1ccccc1)N(Cc1ccccn1)CC2 (configuration not stated) | 9.82%
COCCCOc1ccc(C(=O)N(Cc2cnn(C)c2)C(C)C)cn1 | 2.1%
Cc1ccc(C(=O)O)cc1CNC(=O)CN1CC[C@](C)(O)C(C)(C)C1 | -4.18%
CC(C)(C)c1nc2cc(NC(=O)Cn3ccc(=O)[nH]c3=O)ccc2o1 | -7.07%
CC(C)Oc1ncccc1CNC(=O)c1ccco1 | 1.32%
CCCOC1CCCN(C(=O)c2ccnc(N3CCN(C)CC3)c2)C1 (configuration not stated) | -5.7%
O=C(NCCCc1ccco1)c1ccc(N2CCOCC2)cc1 | -5.54%
Cc1cnn(CC2CCCCN2Cc2nnc(-c3ccco3)o2)c1 (configuration not stated) | -10.4%
CN(C)C(=O)CN1CCC2(CCN(S(=O)(=O)C3CC3)CC2)C1=O | 6.32%
Cn1ccnc1CN1CCN(CC2CC2)[C@@H]2CS(=O)(=O)C[C@@H]21 | 1.02%
Cc1cc(C)cc(N2CCN(C(=O)CCN3C[C@H]4CC[C@@H]3C4)CC2=O)c1 | -4.76%
N#Cc1ccc(C2CC(=O)Nc3c(C(=O)O)nsc32)cc1 (configuration not stated) | 3.02%
c1cc(-c2cn[nH]c2)ncc1CN1CCCCC1 | -1.35%
CC(C)C1CN(S(=O)(=O)Cc2cccc(C#N)c2)CCS1 (configuration not stated) | 2.66%
Cn1ccnc1CN1CCCC(Cc2ccnc3ccncc23)CC1 (configuration not stated) | -0.751%
CC1(Cc2ccc3c(c2)OCO3)CCCN(S(=O)(=O)N2CCOCC2)C1 (configuration not stated) | -5.39%
O=C1CCNc2ccc(F)cc2CN1Cc1ccco1 | -1.36%
COc1c(CNC2CCCOc3ccc(F)cc32)c(C)nn1C (configuration not stated) | 1.51%
Cc1ccc(N2CCCC(NCc3nnc4n3CCCC4)C2=O)cc1 (configuration not stated) | -6.69%
